Assay results from ChEMBL document CHEMBL4177578, “Synthesis, pharmacological activities and molecular docking studies of pyrazolyltriazoles as anti-bacterial and anti-inflammatory agents” (Bioorg Med Chem, 2017).
≈ marks a conversion by molar mass, not a printed value. Calls of active or inactive are those of the source. The calls are words filed in the database; no cut-off is given here.

Tests used:
U-937 [1] = assay: Anti-inflammatory activity in human U937 cells assessed as inhibition of LPS-induced IL6 production at 10 uM pre-incubated for 1 hr before LPS stimulation for 24 hrs by ELISA method; type: functional
In short: (§1)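 Human U937 cells grown in RPMI1640 with 10% FBS at 37 °C, 5% CO2. Differentiated with PMA 30 ng/ml for 24 h. Test compounds added for 1 h, then LPS 1 µg/ml for 24 h. TNF-α and IL-6 in supernatant measured by ELISA. Three independent experiments.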

Salmonella paratyphi [2] = assay: Antimicrobial activity against Salmonella paratyphi at 1 mg/ml incubated for 20 to 30 mins followed by incubation for 24 hrs at 37 degC by agar plate method; type: functional, Salmonella enterica subsp. enterica serovar Paratyphi A; conditions: for zone of inhibition at 1000 µg/mL: Salmonella enterica, read-out: DIZ; for diameter of the inhibition zone (DIZ): Salmonella enterica subsp. enterica serovar Paratyphi A
In short: (§2)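 Agar well diffusion on nutrient agar. Plates swabbed with 60 µL inoculum, 8 mm wells loaded with 100 µL sample at 1.0 mg/mL, streptomycin standard and control in separate wells. Plates held 20–30 min at 4 °C for diffusion, then 24 h at 37 °C. Zone diameter read in mm; triplicate.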

[3] = Anti-inflammatory activity at 50 ug/ml using bovine serum albumin and egg albumin proteins incubated at 37 degC for 20 mins and then heated to 95 degC for 20 mins by UV-visible Spectrophotometry based protein denaturation method; type: functional
In short: (§3)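 Albumin (bovine serum or egg) at 1% in 50 mM sodium phosphate buffer pH 6.4. Mixture is 0.1 ml test sample (1 mg/ml) plus 0.2 ml albumin, made to 5 ml with buffer. Held 37 °C for 20 min, then 95 °C for 20 min. Cooled to room temperature, turbidity read at 660 nm. % inhibition = (Abs control − Abs sample)/Abs control × 100. Triplicate, averaged.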

[4] = Anti-inflammatory activity at 100 ug/ml using bovine serum albumin and egg albumin proteins incubated at 37 degC for 20 mins and then heated to 95 degC for 20 mins by UV-visible Spectrophotometry based protein denaturation method; type: functional; in short: as §3
Salmonella typhi [5] = assay: Antimicrobial activity against Salmonella typhi at 1 mg/ml incubated for 20 to 30 mins followed by incubation for 24 hrs at 37 degC by agar plate method; type: functional, Salmonella enterica subsp. enterica serovar Typhi; conditions: for zone of inhibition at 1000 µg/mL: Salmonella enterica, read-out: DIZ; for diameter of the inhibition zone (DIZ): Salmonella enterica subsp. enterica serovar Typhi; in short: as §2
[6] = Anti-inflammatory activity using bovine serum albumin and egg albumin proteins incubated at 37 degC for 20 mins and then heated to 95 degC for 20 mins by UV-visible Spectrophotometry based protein denaturation method; type: functional; in short: as §3
U-937 [7] = assay: Anti-inflammatory activity in human U937 cells assessed as inhibition of LPS-induced TNFalpha production at 10 uM pre-incubated for 1 hr before LPS stimulation for 24 hrs by ELISA method; type: functional; in short: as §1
Micrococcus luteus [8] = assay: Antimicrobial activity against Micrococcus luteus at 1 mg/ml incubated for 20 to 30 mins followed by incubation for 24 hrs at 37 degC by agar plate method; type: functional
In short: (§4)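 Agar well diffusion on nutrient agar. Plates swabbed with 60 µL inoculum; 8 mm wells loaded with 100 µL of compound at 1.0 mg/mL. Held 20–30 min at 4 °C for diffusion, then 24 h at 37 °C. Inhibition zone diameter read in mm. Triplicate.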

Salmonella typhi [9] = assay: Antimicrobial activity against Salmonella typhi incubated for 12 to 16 hrs followed by plating in nutrient agar by tube dilution method; type: functional; conditions: Salmonella enterica subsp. enterica serovar Typhi
In short: (§5)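 After 12-16 h at 37 °C in tube dilution (500 to 1.9 µg/mL; 1 mL inoculum at OD 0.2), the culture from each tube was plated on nutrient agar. MBC is the concentration at which cells are completely killed.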

Salmonella typhi [10] = assay: Antimicrobial activity against Salmonella typhi incubated for 12 to 16 hrs by tube dilution method; type: functional; conditions: Salmonella enterica subsp. enterica serovar Typhi
In short: (§6)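 Broth tube dilution, two-fold serial dilutions from 500 to 1.9 µg/mL plus a drug-free control tube. Each tube inoculated with 1 mL culture at OD 0.2 (~McFarland standard), 37 °C for 12-16 h. Turbidity compared with the control tube. MIC is the lowest concentration giving complete growth inhibition.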

Staphylococcus aureus = assay: Antimicrobial activity against Staphylococcus aureus at 1 mg/ml incubated for 20 to 30 mins followed by incubation for 24 hrs at 37 degC by agar plate method; type: functional; in short: as §4
Micrococcus luteus [11] = assay: Antimicrobial activity against Micrococcus luteus incubated for 12 to 16 hrs by tube dilution method; type: functional
In short: (§7)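 Tube dilution, serial from 500 to 1.9 µg/mL, plus drug-free control tube. Each tube inoculated with 1 mL culture at OD 0.2, incubated 37 °C for 12–16 h. MIC is the lowest concentration with no growth by turbidity. MBC is found by plating each tube on nutrient agar: the lowest concentration at which all cells are killed.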

Salmonella paratyphi [12] = assay: Antimicrobial activity against Salmonella paratyphi incubated for 12 to 16 hrs followed by plating in nutrient agar by tube dilution method; type: functional; conditions: Salmonella enterica subsp. enterica serovar Paratyphi A; in short: as §5
Salmonella paratyphi [13] = assay: Antimicrobial activity against Salmonella paratyphi incubated for 12 to 16 hrs by tube dilution method; type: functional; conditions: Salmonella enterica subsp. enterica serovar Paratyphi A; in short: as §6
Micrococcus luteus [14] = assay: Antimicrobial activity against Micrococcus luteus incubated for 12 to 16 hrs followed by plating in nutrient agar by tube dilution method; type: functional; in short: as §7

## Cc1ccc(-n2cc(CO)c(-c3ccccc3)n2)cc1
U-937 [1]
  inhibition at 10 µM: 23.8%
Salmonella paratyphi [2]
  zone of inhibition at 1000 µg/mL: 12.5 mm
[3]
  inhibition: 40.5%
[4]
  inhibition: 68.1%
Salmonella typhi [5]
  zone of inhibition at 1000 µg/mL: 17 mm
[6]
  IC50: 73.42 µg/mL (≈ 278 µM)

## OCc1cn(Cc2cn(-c3ccccc3)nc2-c2ccc(Cl)cc2Cl)nn1
U-937 [1]
  inhibition at 10 µM: 39.6%
U-937 [7]
  inhibition at 10 µM: 9.9%
Salmonella paratyphi [2]
  zone of inhibition at 1000 µg/mL: 17 mm
[3]
  inhibition: 50.9%
[4]
  inhibition: 76.7%
Salmonella typhi [5]
  zone of inhibition at 1000 µg/mL: 14 mm
[6]
  IC50: 65.17 µg/mL (≈ 163 µM)

## Cc1ccc(-n2cc(CO)c(-c3ccccc3)n2)cc1C
U-937 [1]
  inhibition at 10 µM: 46.4%
U-937 [7]
  inhibition at 10 µM: 8.35%
Salmonella paratyphi [2]
  zone of inhibition at 1000 µg/mL: 12 mm
[3]
  inhibition: 66.4%
[4]
  inhibition: 83.6%
Salmonella typhi [5]
  zone of inhibition at 1000 µg/mL: 14.5 mm
[6]
  IC50: 59.79 µg/mL (≈ 215 µM)

## OCc1cn(-c2ccccc2)nc1-c1ccc(Cl)cc1Cl
U-937 [1]
  inhibition at 10 µM: 18.3%
U-937 [7]
  inhibition at 10 µM: 4.92%
Salmonella paratyphi [2]
  zone of inhibition at 1000 µg/mL: 11.5 mm
[3]
  inhibition: 60.3%
[4]
  inhibition: 80.2%
Salmonella typhi [5]
  zone of inhibition at 1000 µg/mL: 13.5 mm
[6]
  IC50: 62.37 µg/mL (≈ 195 µM)

## OCc1cn(-c2ccccc2)nc1-c1ccc(Cl)cc1
U-937 [1]
  inhibition at 10 µM: 24.1%
U-937 [7]
  inhibition at 10 µM: 3.32%
Salmonella paratyphi [2]
  zone of inhibition at 1000 µg/mL: 12 mm
[3]
  inhibition: 67.2%
[4]
  inhibition: 83.6%
[6]
  IC50: 59.79 µg/mL (≈ 210 µM)

## OCc1cn(Cc2cn(-c3ccc(Cl)cc3)nc2-c2ccccc2)nn1
U-937 [1]
  inhibition at 10 µM: 38.8%
U-937 [7]
  inhibition at 10 µM: 12.7%
Salmonella paratyphi [2]
  zone of inhibition at 1000 µg/mL: 16.5 mm
[3]
  inhibition: 55.2%
Micrococcus luteus [8]; read-out: DIZ
  zone of inhibition at 1000 µg/mL: 11.5 mm
[4]
  inhibition: 78.5%
Salmonella typhi [5]
  zone of inhibition at 1000 µg/mL: 19.5 mm
[6]
  IC50: 63.74 µg/mL (≈ 174 µM)

## OCc1cn(-c2ccccc2)nc1-c1ccccc1
U-937 [1]
  inhibition at 10 µM: 19.6%
U-937 [7]
  inhibition at 10 µM: 1.44%
Salmonella paratyphi [2]
  zone of inhibition at 1000 µg/mL: 14 mm
[3]
  inhibition: 75.9%
[4]
  inhibition: 87.9%
Salmonella typhi [5]
  zone of inhibition at 1000 µg/mL: 11.5 mm
[6]
  IC50: 56.86 µg/mL (≈ 227 µM)

## [N-]=[N+]=NCc1cn(-c2ccccc2)nc1-c1ccc(Cl)cc1Cl
Salmonella typhi [9]
  MBC: inactive
Salmonella typhi [10]
  MIC: inactive
Staphylococcus aureus
  diameter of the inhibition zone (DIZ): inactive
Salmonella paratyphi [2]
  diameter of the inhibition zone (DIZ): inactive
Micrococcus luteus [11]
  MIC: inactive
Salmonella paratyphi [12]
  MBC: inactive
[3]
  inhibition: inactive
Micrococcus luteus [8]
  diameter of the inhibition zone (DIZ): inactive
Salmonella paratyphi [13]
  MIC: inactive
[4]
  inhibition: inactive
Micrococcus luteus [14]
  MBC: inactive
Salmonella typhi [5]
  diameter of the inhibition zone (DIZ): inactive
[6]
  IC50: Not Active

## CCOC(=O)c1nnn(Cc2cn(-c3ccccc3)nc2-c2ccc(OC)cc2)c1C(=O)OCC
Salmonella typhi [9]
  MBC: inactive
Salmonella typhi [10]
  MIC: inactive
Staphylococcus aureus
  diameter of the inhibition zone (DIZ): inactive
Salmonella paratyphi [2]
  diameter of the inhibition zone (DIZ): inactive
Micrococcus luteus [11]
  MIC: inactive
Salmonella paratyphi [12]
  MBC: inactive
[3]
  inhibition: inactive
Micrococcus luteus [8]
  diameter of the inhibition zone (DIZ): inactive
Salmonella paratyphi [13]
  MIC: inactive
[4]
  inhibition: inactive
Micrococcus luteus [14]
  MBC: inactive
Salmonella typhi [5]
  diameter of the inhibition zone (DIZ): inactive
[6]
  IC50: Not Active

## Cc1ccc(-c2nn(-c3ccccc3)cc2Cn2cc(CO)nn2)cc1
U-937 [1]
  inhibition at 10 µM: 42%
U-937 [7]
  inhibition at 10 µM: 14.8%
Salmonella paratyphi [2]
  zone of inhibition at 1000 µg/mL: 14 mm
[3]
  inhibition: 21.6%
[4]
  inhibition: 38.8%
Salmonella typhi [5]
  zone of inhibition at 1000 µg/mL: 15 mm
[6]
  IC50: 128.89 µg/mL (≈ 373 µM)

## Cc1ccc(-c2nn(-c3ccccc3)cc2CN=[N+]=[N-])cc1
Salmonella typhi [9]
  MBC: inactive
Salmonella typhi [10]
  MIC: inactive
Staphylococcus aureus
  diameter of the inhibition zone (DIZ): inactive
Salmonella paratyphi [2]
  diameter of the inhibition zone (DIZ): inactive
Micrococcus luteus [11]
  MIC: inactive
Salmonella paratyphi [12]
  MBC: inactive
[3]
  inhibition: inactive
Micrococcus luteus [8]
  diameter of the inhibition zone (DIZ): inactive
Salmonella paratyphi [13]
  MIC: inactive
[4]
  inhibition: inactive
Micrococcus luteus [14]
  MBC: inactive
Salmonella typhi [5]
  diameter of the inhibition zone (DIZ): inactive
[6]
  IC50: Not Active

## COc1ccc(-c2nn(-c3ccccc3)cc2CN=[N+]=[N-])cc1
Salmonella typhi [9]
  MBC: inactive
Salmonella typhi [10]
  MIC: inactive
Staphylococcus aureus
  diameter of the inhibition zone (DIZ): inactive
Salmonella paratyphi [2]
  diameter of the inhibition zone (DIZ): inactive
Micrococcus luteus [11]
  MIC: inactive
Salmonella paratyphi [12]
  MBC: inactive
[3]
  inhibition: inactive
Micrococcus luteus [8]
  diameter of the inhibition zone (DIZ): inactive
Salmonella paratyphi [13]
  MIC: inactive
[4]
  inhibition: inactive
Micrococcus luteus [14]
  MBC: inactive
Salmonella typhi [5]
  diameter of the inhibition zone (DIZ): inactive
[6]
  IC50: Not Active

## CCOC(=O)c1nnn(Cc2cn(-c3ccc(Cl)cc3)nc2-c2ccccc2)c1C(=O)OCC
Salmonella typhi [9]
  MBC: inactive
Salmonella typhi [10]
  MIC: inactive
Staphylococcus aureus
  diameter of the inhibition zone (DIZ): inactive
Salmonella paratyphi [2]
  diameter of the inhibition zone (DIZ): inactive
Micrococcus luteus [11]
  MIC: inactive
Salmonella paratyphi [12]
  MBC: inactive
[3]
  inhibition: inactive
Micrococcus luteus [8]
  diameter of the inhibition zone (DIZ): inactive
Salmonella paratyphi [13]
  MIC: inactive
[4]
  inhibition: inactive
Micrococcus luteus [14]
  MBC: inactive
Salmonella typhi [5]
  diameter of the inhibition zone (DIZ): inactive
[6]
  IC50: Not Active

## CCOC(=O)c1nnn(Cc2cn(-c3ccccc3)nc2-c2ccccc2)c1C(=O)OCC
Salmonella typhi [9]
  MBC: inactive
Salmonella typhi [10]
  MIC: inactive
Staphylococcus aureus
  diameter of the inhibition zone (DIZ): inactive
Salmonella paratyphi [2]
  diameter of the inhibition zone (DIZ): inactive
Micrococcus luteus [11]
  MIC: inactive
Salmonella paratyphi [12]
  MBC: inactive
[3]
  inhibition: inactive
Micrococcus luteus [8]
  diameter of the inhibition zone (DIZ): inactive
Salmonella paratyphi [13]
  MIC: inactive
[4]
  inhibition: inactive
Micrococcus luteus [14]
  MBC: inactive
Salmonella typhi [5]
  diameter of the inhibition zone (DIZ): inactive
[6]
  IC50: Not Active
